Reference: ChEMBL document CHEMBL3045677, “Sulfonamide-1,2,4-thiadiazole derivatives as antifungal and antibacterial agents: synthesis, biological evaluation, lipophilicity, and conformational studies” (2010)
In brackets after ≈: the same amount, converted by molar mass.

Experiments:
Fulvia fulva = test: Antifungal activity against Passalora fulva TK5318 at 28 degC measured after 72 hr by microdilution method; format: functional; conditions: TK5318, 72 h
In short: (§1)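 Fungi were kept on malt agar at 4 °C. Spores were washed off with sterile 0.85% saline containing 0.1% Tween 80 and adjusted to about 1.0×10⁵ per well. Compounds were dissolved in DMSO (1 mg/ml stock) and serially diluted in malt broth with inoculum in 96-well plates, 72 h at 28 °C, for MIC. MFC came from subculture into fresh broth for a further 72 h at 28 °C.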

Aspergillus versicolor = test: Antifungal activity against Aspergillus versicolor ATCC 11730 at 28 degC measured after 72 hr by microdilution method; format: functional; conditions: ATCC 11730, 72 h; in short: as §1
Aspergillus flavus = test: Antifungal activity against Aspergillus flavus ATCC 9643 at 28 degC measured after 72 hr by microdilution method; format: functional; conditions: ATCC 9643, 72 h; in short: as §1
Aspergillus niger = test: Antifungal activity against Aspergillus niger ATCC 6275 at 28 degC measured after 72 hr by microdilution method; format: functional; conditions: ATCC 6275, 72 h; in short: as §1
Trichoderma viride = test: Antifungal activity against Hypocrea rufa IAM 5061 at 28 degC measured after 72 hr by microdilution method; format: functional; conditions: IAM 5061, 72 h; in short: as §1
Aspergillus fumigatus = test: Antifungal activity against plant isolate Aspergillus fumigatus at 28 degC measured after 72 hr by microdilution method; format: functional; in short: as §1
Penicillium ochrochloron = test: Antifungal activity against Penicillium ochrochloron ATCC 9112 at 28 degC measured after 72 hr by microdilution method; format: functional; conditions: ATCC 9112, 72 h; in short: as §1
Talaromyces funiculosus = test: Antifungal activity against Talaromyces funiculosus ATCC 36839 at 28 degC measured after 72 hr by microdilution method; format: functional; conditions: ATCC 36839, 72 h; in short: as §1
Listeria monocytogenes [1] = test: Antibacterial activity against Listeria monocytogenes NCTC 7973 at […] degC measured after 72 hr by microdilution method; format: functional; conditions: NCTC 7973, 72 h
In short: (§2)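 Bactericidal endpoint: after the 24 h broth microdilution (1.0×10⁴ CFU per well, LB broth, […] °C), wells were serially subcultured into plates of fresh broth and incubated a further 72 h. MBC was the lowest concentration with no visible growth, taken as 99.5% killing of the original inoculum.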

Proteus mirabilis [2] = test: Antibacterial activity against Proteus mirabilis at […] degC measured after 72 hr by microdilution method; format: functional; in short: as §2
Salmonella typhimurium [3] = test: Antibacterial activity against Salmonella enterica subsp. enterica serovar TyphimuriumATCC 13311 at […] degC measured after 72 hr by microdilution method; format: functional, Salmonella enterica subsp. enterica serovar Typhimurium; conditions: ATCC 13311, 72 h; in short: as §2
Pseudomonas aeruginosa [4] = test: Antibacterial activity against Pseudomonas aeruginosa ATCC 27853 at […] degC measured after 72 hr by microdilution method; format: functional; conditions: ATCC 27853, 72 h; in short: as §2
Escherichia coli [5] = test: Antibacterial activity against Escherichia coli ATCC 35210 at […] degC measured after 72 hr by microdilution method; format: functional; conditions: ATCC 35210, 72 h; in short: as §2
Staphylococcus aureus [6] = test: Antibacterial activity against Staphylococcus aureus ATCC 6538 at […] degC measured after 72 hr by microdilution method; format: functional; conditions: ATCC 6538, 72 h; in short: as §2
Micrococcus flavus [7] = test: Antibacterial activity against Micrococcus flavus ATCC 10240 at […] degC measured after 72 hr by microdilution method; format: functional; conditions: ATCC 10240, 72 h; in short: as §2
Bacillus cereus [8] = test: Antibacterial activity against clinical isolate Bacillus cereus at […] degC measured after 72 hr by microdilution method; format: functional; in short: as §2
Listeria monocytogenes [9] = test: Antibacterial activity against Listeria monocytogenes NCTC 7973 at […] degC measured after 24 hr by microdilution method; format: functional; conditions: NCTC 7973, 24 h
In short: (§3)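 Bacteria suspended in sterile saline at 1.0×10⁵ CFU/ml and added at 1.0×10⁴ CFU per well to LB broth with compound (1 mg/ml) in 96-well plates. Incubated 24 h at […] °C. MIC was the lowest concentration without visible growth under a binocular microscope. OD 655 nm was read against a blank and a positive control.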

Salmonella typhimurium [10] = test: Antibacterial activity against Salmonella enterica subsp. enterica serovar Typhimurium ATCC 13311 at […] degC measured after 24 hr by microdilution method; format: functional; conditions: ATCC 13311, 24 h; in short: as §3
Pseudomonas aeruginosa [11] = test: Antibacterial activity against Pseudomonas aeruginosa ATCC 27853 at […] degC measured after 24 hr by microdilution method; format: functional; conditions: ATCC 27853, 24 h; in short: as §3
Proteus mirabilis [12] = test: Antibacterial activity against Proteus mirabilis at […] degC measured after 24 hr by microdilution method; format: functional; in short: as §3
Escherichia coli [13] = test: Antibacterial activity against Escherichia coli ATCC 35210 at […] degC measured after 24 hr by microdilution method; format: functional; conditions: ATCC 35210, 24 h; in short: as §3
Staphylococcus aureus [14] = test: Antibacterial activity against Staphylococcus aureus ATCC 6538 at […] degC measured after 24 hr by microdilution method; format: functional; conditions: ATCC 6538, 24 h; in short: as §3
Bacillus cereus [15] = test: Antibacterial activity against clinical isolate Bacillus cereus at […] degC measured after 24 hr by microdilution method; format: functional; in short: as §3
Micrococcus flavus [16] = test: Antibacterial activity against Micrococcus flavus ATCC 10240 at […] degC measured after 24 hr by microdilution method; format: functional; conditions: ATCC 10240, 24 h; in short: as §3

| Structure (SMILES) | MFC (Fulvia fulva) | MIC (Fulvia fulva) | MFC (Aspergillus versicolor) | MIC (Aspergillus versicolor) | MFC (Aspergillus flavus) | MIC (Aspergillus flavus) | MFC (Aspergillus niger) | MIC (Aspergillus niger) | MFC (Trichoderma viride) | MIC (Trichoderma viride) | MFC (Aspergillus fumigatus) | MIC (Aspergillus fumigatus) | MFC (Penicillium ochrochloron) | MIC (Penicillium ochrochloron) | MFC (Talaromyces funiculosus) | MIC (Talaromyces funiculosus) | MBC (Listeria monocytogenes [1]) | MBC (Proteus mirabilis [2]) | MBC (Salmonella typhimurium [3]) | MBC (Pseudomonas aeruginosa [4]) | further results |
| --- | --- | --- | --- | --- | --- | --- | --- | --- | --- | --- | --- | --- | --- | --- | --- | --- | --- | --- | --- | --- | --- |
| COc1cc(Cc2nnc(Nc3ccccc3)s2)c(S(=O)(=O)N2CCCC2)cc1OC | 21.7 µM (≈ 9.99 µg/mL) | 10.9 µM (≈ 5.02 µg/mL) | 43.4 µM (≈ 20 µg/mL) | 21.7 µM (≈ 9.99 µg/mL) | 43.4 µM (≈ 20 µg/mL) | 21.7 µM (≈ 9.99 µg/mL) | 43.4 µM (≈ 20 µg/mL) | 21.7 µM (≈ 9.99 µg/mL) | 21.7 µM (≈ 9.99 µg/mL) | 10.9 µM (≈ 5.02 µg/mL) | 43.4 µM (≈ 20 µg/mL) | 21.7 µM (≈ 9.99 µg/mL) | 43.4 µM (≈ 20 µg/mL) | 21.7 µM (≈ 9.99 µg/mL) | 43.4 µM (≈ 20 µg/mL) | 21.7 µM (≈ 9.99 µg/mL) | 43.4 µM (≈ 20 µg/mL) | 43.4 µM (≈ 20 µg/mL) | 21.7 µM (≈ 9.99 µg/mL) | 43.4 µM (≈ 20 µg/mL) | MBC (Escherichia coli [5]): 43.4 µM (≈ 20 µg/mL); MBC (Staphylococcus aureus [6]): 43.4 µM (≈ 20 µg/mL); MBC (Micrococcus flavus [7]): 21.7 µM (≈ 9.99 µg/mL); MBC (Bacillus cereus [8]): 21.7 µM (≈ 9.99 µg/mL); MIC (Listeria monocytogenes [9]): 21.7 µM (≈ 9.99 µg/mL); MIC (Salmonella typhimurium [10]): 10.9 µM (≈ 5.02 µg/mL); MIC (Pseudomonas aeruginosa [11]): 21.7 µM (≈ 9.99 µg/mL); MIC (Proteus mirabilis [12]): 21.7 µM (≈ 9.99 µg/mL); MIC (Escherichia coli [13]): 21.7 µM (≈ 9.99 µg/mL); MIC (Staphylococcus aureus [14]): 21.7 µM (≈ 9.99 µg/mL); MIC (Bacillus cereus [15]): 10.9 µM (≈ 5.02 µg/mL); MIC (Micrococcus flavus [16]): 10.9 µM (≈ 5.02 µg/mL) |
| COc1cc(Cc2nnc(Nc3ccc(Cl)cc3)s2)c(S(=O)(=O)N2CCCC2)cc1OC | 20.2 µM (≈ 10 µg/mL) | 10.1 µM (≈ 5 µg/mL) | 40.4 µM (≈ 20 µg/mL) | 20.2 µM (≈ 10 µg/mL) | 40.4 µM (≈ 20 µg/mL) | 20.2 µM (≈ 10 µg/mL) | 40.4 µM (≈ 20 µg/mL) | 20.2 µM (≈ 10 µg/mL) | 20.2 µM (≈ 10 µg/mL) | 10.1 µM (≈ 5 µg/mL) | 40.4 µM (≈ 20 µg/mL) | 20.2 µM (≈ 10 µg/mL) | 40.4 µM (≈ 20 µg/mL) | 20.2 µM (≈ 10 µg/mL) | 20.2 µM (≈ 10 µg/mL) | 10.1 µM (≈ 5 µg/mL) | 40.4 µM (≈ 20 µg/mL) | 40.4 µM (≈ 20 µg/mL) | 20.2 µM (≈ 10 µg/mL) | 40.4 µM (≈ 20 µg/mL) | MBC (Escherichia coli [5]): 40.4 µM (≈ 20 µg/mL); MBC (Staphylococcus aureus [6]): 40.4 µM (≈ 20 µg/mL); MBC (Micrococcus flavus [7]): 40.4 µM (≈ 20 µg/mL); MBC (Bacillus cereus [8]): 40.4 µM (≈ 20 µg/mL); MIC (Listeria monocytogenes [9]): 40.4 µM (≈ 20 µg/mL); MIC (Salmonella typhimurium [10]): 10.1 µM (≈ 5 µg/mL); MIC (Pseudomonas aeruginosa [11]): 20.2 µM (≈ 10 µg/mL); MIC (Proteus mirabilis [12]): 20.2 µM (≈ 10 µg/mL); MIC (Escherichia coli [13]): 15.2 µM (≈ 7.52 µg/mL); MIC (Staphylococcus aureus [14]): 20.2 µM (≈ 10 µg/mL); MIC (Bacillus cereus [15]): 20.2 µM (≈ 10 µg/mL); MIC (Micrococcus flavus [16]): 20.2 µM (≈ 10 µg/mL) |
| COc1cc(Cc2nnc(Nc3ccc([N+](=O)[O-])cc3)s2)c(S(=O)(=O)N2CCCC2)cc1OC | 19.8 µM (≈ 10 µg/mL) | 9.9 µM (≈ 5.01 µg/mL) | 39.6 µM (≈ 20 µg/mL) | 19.8 µM (≈ 10 µg/mL) | 39.6 µM (≈ 20 µg/mL) | 19.8 µM (≈ 10 µg/mL) | 39.6 µM (≈ 20 µg/mL) | 19.8 µM (≈ 10 µg/mL) | 19.8 µM (≈ 10 µg/mL) | 9.9 µM (≈ 5.01 µg/mL) | 19.8 µM (≈ 10 µg/mL) | 9.9 µM (≈ 5.01 µg/mL) | 39.6 µM (≈ 20 µg/mL) | 19.8 µM (≈ 10 µg/mL) | 19.8 µM (≈ 10 µg/mL) | 9.9 µM (≈ 5.01 µg/mL) | 39.6 µM (≈ 20 µg/mL) | 79.2 µM (≈ 40 µg/mL) | 79.2 µM (≈ 40 µg/mL) | 39.6 µM (≈ 20 µg/mL) | MBC (Escherichia coli [5]): 39.6 µM (≈ 20 µg/mL); MBC (Staphylococcus aureus [6]): 39.6 µM (≈ 20 µg/mL); MBC (Micrococcus flavus [7]): 39.6 µM (≈ 20 µg/mL); MBC (Bacillus cereus [8]): 39.6 µM (≈ 20 µg/mL); MIC (Listeria monocytogenes [9]): 19.8 µM (≈ 10 µg/mL); MIC (Salmonella typhimurium [10]): 39.6 µM (≈ 20 µg/mL); MIC (Pseudomonas aeruginosa [11]): 19.8 µM (≈ 10 µg/mL); MIC (Proteus mirabilis [12]): 39.6 µM (≈ 20 µg/mL); MIC (Escherichia coli [13]): 19.8 µM (≈ 10 µg/mL); MIC (Staphylococcus aureus [14]): 19.8 µM (≈ 10 µg/mL); MIC (Bacillus cereus [15]): 19.8 µM (≈ 10 µg/mL); MIC (Micrococcus flavus [16]): 19.8 µM (≈ 10 µg/mL) |
